# Assay results reported in ChEMBL document CHEMBL1132160, “Structure-antiviral activity relationship in the series of pyrimidine and purine N-[2-(2-phosphonomethoxy)ethyl] nucleotide analogues. 1. Derivatives substituted at the carbon atoms of the base” (J Med Chem, 1999).
# Key:
# [1] = tested on: Human immunodeficiency virus 1; assay: Inhibitory activity of compound against human immunodeficiency virus type 1 (HIV-1) induced cytopathogenicity in MT-4 cells; format: functional, organism-based; settings: Human immunodeficiency virus 1, MT4
# Outline: (§1)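 Human MT-4 cells (~4 × 10⁵ cells/mL) were infected with 100 CCID50 of HIV-1 (IIIB)/mL and seeded into wells containing compound dilutions. After 5 days at 37 °C, viable cells were counted by trypan blue exclusion in a blood cell counting chamber.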
# [2] = tested on: E6SM; assay: Inhibitory activity against herpes simplex virus type 2 (HSV-2) Lyons strain.; format: functional, cell-based, Homo sapiens
# Outline: (§2)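 Confluent E6SM cell cultures were inoculated with 100 CCID50 of virus and allowed 1 h for adsorption. Residual virus was then removed, and the cells were incubated with test compound at 400, 200, 100, ... μg/mL. Viral cytopathicity was scored once it reached completion in untreated infected controls.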
# [3] = tested on: Human alphaherpesvirus 1; assay: Iactivity against herpes simplex virus type 1 (HSV-1) McIntyre strain.; format: functional, organism-based; outline: as §2
# [4] = tested on: Human alphaherpesvirus 1; assay: Inhibitory activity against herpes simplex virus type 1 (HSV-1) F strain; format: functional, organism-based; outline: as §2
# [5] = tested on: HEL; assay: Compound was evaluated for inhibitory activity against varicella zoster virus thymidine kinase (VZV TK-) 07/1 strain; NA=not active; format: functional, cell-based, Homo sapiens
# [6] = tested on: Human alphaherpesvirus 1; assay: Inhibitory activity against herpes simplex virus type 1 (HSV-1) KOS strain.; format: functional, organism-based; outline: as §2
# [7] = tested on: Human alphaherpesvirus 2; assay: Inhibitory activity against herpes simplex virus type 2 (HSV-2) G strain.; format: functional, organism-based; outline: as §2
# [8] = tested on: Cytomegalovirus; assay: Inhibitory activity against cytomegalovirus (CMV) AD 169 strain; format: functional, organism-based; settings: Human betaherpesvirus 5
# Outline: (§3)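 HEL cell cultures, grown to confluence, received 100 CCID50 of virus. After 1 h adsorption, the inoculum was removed and the cultures were incubated with serial concentrations of compound (400, 200, 100, ... μg/mL).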
# [9] = Inhibitory activity against murine sarcoma virus induced transformation of murine C3H/3T3 embryo fibroblasts; format: functional, Mus musculus
# Outline: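 Murine C3H/3T3 embryo fibroblasts were seeded at 5 × 10⁵ cells/mL. After 24 h they were infected with 80 focus-forming units of MSV for 90–120 min at 37 °C. The medium was then replaced with fresh medium containing various compound concentrations, and transformation was examined microscopically after 6 days.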
# [10] = tested on: Cytomegalovirus; assay: Inhibitory activity against cytomegalovirus (CMV) Davis strain; format: functional, organism-based; settings: Human betaherpesvirus 5; outline: as §3
# [11] = tested on: Human alphaherpesvirus 1; assay: Inhibitory activity against herpes simplex virus type 1 thymidine kinase (HSV-1 TK-) VMW 1837 strain.
# [12] = tested on: E6SM; assay: Compound was evaluated for inhibitory activity against herpes simplex virus type 1 thymidine kinase (HSV-1 TK-) B2006 strain; NA=not active; format: functional, cell-based, Homo sapiens; outline: as §2
# [13] = tested on: HEL; assay: Compound was evaluated for inhibitory activity against varicella zoster virus thymidine kinase (VZV TK+) OKA strain; NA=Not Active; format: functional, cell-based, Homo sapiens; outline: as §3
# [14] = tested on: HEL; assay: Compound was evaluated for inhibitory activity against varicella zoster virus thymidine kinase (VZV TK+) YS strain; NA=not active; format: functional, cell-based, Homo sapiens; outline: as §3
# [15] = tested on: Vaccinia virus; assay: Inhibitory activity against vaccinia virus (VV).; format: functional, organism-based, Orthopoxvirus vaccinia
# Outline: (§4)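 Confluent E6SM cell cultures were inoculated with 100 CCID50 of virus and left for 1 h adsorption, then residual virus was removed. Cultures were incubated with test compound at serial concentrations (400, 200, 100, ... μg/mL). Virus-induced cytopathicity was scored once it reached completion in untreated infected control cultures.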
# [16] = tested on: Human alphaherpesvirus 2; assay: Inhibitory activity against herpes simplex virus type 2 (HSV-2) 196 strain.; format: functional, organism-based; outline: as §2
# [17] = tested on: Human immunodeficiency virus 2; assay: Inhibitory activity against human immunodeficiency virus type 2 (HIV-2) induced cytopathogenicity in MT-4 cells; format: functional, organism-based; settings: Human immunodeficiency virus 2, MT4
# [18] = tested on: Human immunodeficiency virus 2; assay: Inhibition of human immunodeficiency virus type 2 (HIV-2) induced cytopathogenicity in CEM cells; format: functional, organism-based; settings: Human immunodeficiency virus 2, CCRF-CEM
# [19] = tested on: Human immunodeficiency virus 1; assay: Inhibition of human immunodeficiency virus type 1 (HIV-1) induced cytopathogenicity in CEM cells; format: functional, organism-based; settings: Human immunodeficiency virus 1, CCRF-CEM
# Outline: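 CEM cells (~3 × 10⁵ cells/mL) were infected with 100 CCID50 of HIV-1 (IIIB)/mL and plated with dilutions of compound. After 4 days at 37 °C, giant cell formation was assessed microscopically.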
# [20] = tested on: Human alphaherpesvirus 1; assay: Inhibitory activity against herpes simplex virus type 1 (HSV-1) KOS strain; format: functional, organism-based; outline: as §2
# [21] = tested on: MT4; assay: Inhibitory activity of compound against human immunodeficiency virus type 1 (HIV-1) induced cytopathogenicity in MT-4 cells; NA=Not Active; format: functional, cell-based; outline: as §1
# [22] = Inhibitory activity against herpes simplex virus type 2 (HSV-2) 196 strain; format: functional; outline: as §2
# [23] = tested on: Human alphaherpesvirus 2; assay: Inhibitory activity against herpes simplex virus type 2 (HSV-2) G strain; format: functional, organism-based; outline: as §2
# [24] = tested on: Human alphaherpesvirus 1; assay: Inhibition of herpes simplex virus type 1 (HSV-1) F strain; format: functional, organism-based; outline: as §2
# [25] = tested on: HEL; assay: Compound was evaluated for inhibitory activity against cytomegalovirus (CMV) AD 169 strain; NA=not active; format: functional, cell-based, Homo sapiens; outline: as §3
# [26] = tested on: Vaccinia virus; assay: Compound was evaluated for inhibitory activity against vaccinia virus (VV); NA=not active; format: functional, organism-based, Orthopoxvirus vaccinia; outline: as §4
# [27] = tested on: HEL; assay: Compound was evaluated for inhibitory activity against cytomegalovirus (CMV) Davis strain; NA=Not Active; format: functional, cell-based, Homo sapiens; outline: as §3
# [28] = tested on: Human alphaherpesvirus 1; assay: Inhibitory activity against herpes simplex virus type 1 (HSV-1) McIntyre strain; format: functional, organism-based; outline: as §2
# [29] = tested on: Vaccinia virus; assay: Inhibitory activity against vaccinia virus (VV); format: functional, organism-based; settings: Orthopoxvirus vaccinia; outline: as §4
# [30] = tested on: Human alphaherpesvirus 2; assay: Inhibitory activity against herpes simplex virus type 2 (HSV-2) Lyons strain; format: functional, organism-based; outline: as §2
# [31] = tested on: MT4; assay: Antiviral activity against human immunodeficiency virus type 2 (HIV-2) in MT-4 cells; format: functional, cell-based
# [32] = tested on: Human immunodeficiency virus 1; assay: Antiviral activity against human immunodeficiency virus type-1 (HIV-1) in MT-4 cells; format: functional, organism-based; settings: Human immunodeficiency virus 1, MT4; outline: as §1
SMILES,EC50 [1],EC50 [2],EC50 [3],EC50 [4],EC50 [5],EC50 [6],EC50 [7],EC50 [8],EC50 [9],EC50 [10],EC50 [11],EC50 [12],EC50 [13],EC50 [14],EC50 [15],EC50 [16],EC50 [23],EC50 [25],EC50 [27],other results
Cc1ncnc2c1ncn2CCOCP(=O)(O)O,> 400 µg/mL,Not Active,Not Active,Not Active,Not Active,Not Active,Not Active,100 µg/mL,> 200 µg/mL,200 µg/mL,Not Active,Not Active,Not Active,Not Active,Not Active,Not Active,–,–,–,–
Nc1ncnc2c1nc(Br)n2CCOCP(=O)(O)O,> 100 µg/mL,Not Active,Not Active,Not Active,–,Not Active,Not Active,> 50 µg/mL,> 200 µg/mL,> 50 µg/mL,Not Active,Not Active,–,–,Not Active,Not Active,–,–,–,EC50 [17]: > 100 µg/mL; EC50 [18]: > 100 µg/mL; EC50 [19]: > 100 µg/mL
Nc1ccn(CCOCP(=O)(O)O)c(=O)n1,–,Not Active,Not Active,–,–,–,–,75 µg/mL,> 200 µg/mL,70 µg/mL,–,Not Active,–,–,–,–,300 µg/mL,–,–,EC50 [20]: 300 µg/mL; EC50 [21]: Not Active; EC50 [22]: 300 µg/mL; EC50 [24]: 300 µg/mL
Cc1cn(CCOCP(=O)(O)O)c(=O)nc1N,> 100 µg/mL,Not Active,Not Active,Not Active,Not Active,Not Active,Not Active,–,> 200 µg/mL,–,Not Active,Not Active,Not Active,Not Active,–,Not Active,–,Not Active,Not Active,EC50 [26]: Not Active
CCOP(=O)(O)COCCn1cnc2c(N)nc(N)nc21,> 100 µg/mL,–,–,–,–,–,–,–,> 200 µg/mL,–,–,–,–,–,–,–,70 µg/mL,Not Active,Not Active,EC50 [20]: 300 µg/mL; EC50 [17]: > 400 µg/mL; EC50 [22]: 300 µg/mL; EC50 [28]: 300 µg/mL; EC50 [29]: > 400 µg/mL; EC50 [30]: 150 µg/mL; EC50 [24]: 200 µg/mL
CCOP(=O)(O)COCCn1cnc2c(N)ncnc21,–,–,–,–,–,Not Active,–,–,120 µg/mL,–,–,–,–,–,–,–,70 µg/mL,Not Active,Not Active,EC50 [18]: > 100 µg/mL; EC50 [22]: 150 µg/mL; EC50 [28]: 300 µg/mL; EC50 [19]: > 100 µg/mL; EC50 [30]: 150 µg/mL; EC50 [24]: 150 µg/mL
CC(C)OP(=O)(COCCn1ncc(N)nc1=O)OC(C)C,–,Not Active,Not Active,Not Active,–,Not Active,Not Active,> 100 µg/mL,> 100 µg/mL,> 100 µg/mL,Not Active,–,–,–,Not Active,Not Active,–,–,–,EC50 [21]: Not Active
CCOP(=O)(COCCn1cnc2c(N)nc(N)nc21)OCC,> 400 µg/mL,Not Active,Not Active,Not Active,Not Active,Not Active,Not Active,–,> 200 µg/mL,–,Not Active,Not Active,Not Active,Not Active,Not Active,Not Active,–,Not Active,–,EC50 [17]: > 400 µg/mL
CC(C)OP(=O)(COCCn1ccc(O)cc1=O)OC(C)C,> 200 µg/mL,Not Active,Not Active,Not Active,Not Active,Not Active,Not Active,–,–,–,Not Active,–,Not Active,Not Active,Not Active,Not Active,–,Not Active,Not Active,–
Nc1ccnc2c1ncn2CCOCP(=O)(O)O,–,–,–,–,–,–,–,> 400 µg/mL,13.8 µg/mL,> 400 µg/mL,–,–,–,–,–,–,> 400 µg/mL,–,–,EC50 [20]: > 400 µg/mL; EC50 [21]: Not Active; EC50 [29]: > 400 µg/mL
Nc1nc(S)c2ncn(CCOCP(=O)(O)O)c2n1,–,–,–,–,–,–,–,–,1 µg/mL,–,–,–,–,–,–,–,–,–,–,EC50 [31]: 8.9 µg/mL; EC50 [32]: 9.5 µg/mL
